This passage reports inhibition, Activity and IC50 results from ChEMBL document CHEMBL1938344, “Antiangiogenic activity of 3,4-seco-cycloartane triterpenes from Thai Gardenia spp. and their semi-synthetic analogs” (Bioorg Med Chem Lett, 2012).

Broadly, the inhibition is how much of the control response was suppressed. What is called pIC50 is the IC50 on a negative log10 scale, so that one unit is a factor of ten.

The test system of assay [1] is Aorta. Kind of assay: Antiangiogenic activity in Wistar rat thoracic aortic rings assessed as inhibition of microvessel sprouting at 25 uM after 7 days by phase-contrst microscopy. Format: functional. The conditions noted are these: 168 h. In a few lines:
(§1)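 Thoracic aorta from six-week-old SPF male Wistar rat, everted, cut into 1-mm rings, embedded in porcine tendon collagen gel (30 min, 37 °C). Rings overlaid with RPMI 1640 plus 1% TIS+ containing compound doses or DMSO; 7 days at 37 °C, 5% CO2. Sprout length from cut end to capillary mid-point by phase-contrast microscopy; mean ± SD, n = 6.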

The subject of assay [2] is HUVEC. Kind of assay: Antiangiogenic activity in HUVEC assessed as inhibition of tubule formation at 20 uM after 12 hrs by inverted light microscopy. Conditions: Homo sapiens. Format: functional, cell-based. An outline of the steps: (§2)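 Cells suspended in HuMedia EG2 with graded doses or DMSO vehicle, seeded onto solidified Matrigel and incubated 12 h at 37 °C, 5% CO2. Capillary-like tube length measured microscopically against vehicle control; mean ± SD, n = 5.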

For assay [3], the system named is HUVEC. As to the kind of experiment: Inhibition of VEGF-induced Akt phosphorylation in HUVEC at 2.5 to 10 uM pretreated for 60 mins prior VEGF stimulation measured after 10 mins by Western blotting. Conditions: Homo sapiens. Format: cell-based. In a few lines:
(§3)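 Cells pretreated 1 h with 0–10 µM compound or DMSO, then stimulated with VEGF (10 ng/mL) for 10 min, PBS-washed, lysed with M-PER, protein by microBCA. Blots probed for phospho-Erk1/2 or phospho-Akt (4 °C overnight) and total Erk1/2 or Akt (room temperature); chemiluminescent detection; mean ± SD, n = 3.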

The target of assay [4] is T1, Mitogen-activated protein kinase; ERK1/ERK2 (Homo sapiens) (UniProt P27361+P28482). As to the kind of experiment: Inhibition of VEGF-induced Erk1/2 phosphorylation in HUVEC pretreated for 60 mins prior VEGF stimulation measured after 10 mins by Western blotting. The class given is protein assay. In a few lines:
as §3
A general note: A western blot detects proteins with antibodies after separation by electrophoresis.

The test system of assay [5] is HUVEC. Kind of assay: Antiangiogenic activity in HUVEC assessed as inhibition of VEGF-induced cell migration at 50 uM after 6 hrs by boyden chamber assay. The class given is functional, cell-based. The conditions noted are these: Homo sapiens.
Assay [6] concerns HUVEC. As to the kind of experiment: Antiangiogenic activity in HUVEC assessed as inhibition of cell proliferation after 72 hrs by WST-8-based spectrophotometry. Format: functional. Conditions: Homo sapiens. An outline of the steps: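 Cells seeded in HuMedia EG2, 24 h at 37 °C, 5% CO2, then fresh medium with graded doses or DMSO vehicle for 72 h. Proliferation read by WST-8 at 450 nm; mean ± SD, n = 5; IC50 from dose–response.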
A general note: Tetrazolium assays rely on reduction of a dye to a coloured formazan, in cell work by metabolically active cells.

Assay [7] concerns the target T1, Mitogen-activated protein kinase; ERK1/ERK2 (Homo sapiens). Kind of assay: Inhibition of VEGF-induced Erk1/2 phosphorylation in HUVEC at 2.5 to 10 uM pretreated for 60 mins prior VEGF stimulation measured after 10 mins by Western blotting. The class given is protein assay. Conditions: TDE = time-dependent effect. In a few lines:
as §3

The subject of assay [8] is HUVEC. Kind of assay: Antiangiogenic activity in HUVEC assessed as inhibition of tubule formation at 5 uM after 12 hrs by inverted light microscopy. The class given is functional, cell-based. Conditions: Homo sapiens. An outline of the steps:
as §2

The test system of assay [9] is HUVEC. As to the kind of experiment: Antiangiogenic activity in HUVEC assessed as inhibition of tubule formation after 12 hrs by inverted light microscopy. The class given is functional, cell-based. Conditions: Homo sapiens. In a few lines: as §2
The subject of assay [10] is Aorta. Kind of assay: Antiangiogenic activity in Wistar rat thoracic aortic rings assessed as inhibition of microvessel sprouting after 7 days by phase-contrst microscopy. Format: functional, tissue-based. In a few lines: as §1

pIC50: −log10 of the molar value. Active and inactive are the calls of the source. The rule behind the calls is not given here.

T1 sequence (P27361 whole entry, looked up): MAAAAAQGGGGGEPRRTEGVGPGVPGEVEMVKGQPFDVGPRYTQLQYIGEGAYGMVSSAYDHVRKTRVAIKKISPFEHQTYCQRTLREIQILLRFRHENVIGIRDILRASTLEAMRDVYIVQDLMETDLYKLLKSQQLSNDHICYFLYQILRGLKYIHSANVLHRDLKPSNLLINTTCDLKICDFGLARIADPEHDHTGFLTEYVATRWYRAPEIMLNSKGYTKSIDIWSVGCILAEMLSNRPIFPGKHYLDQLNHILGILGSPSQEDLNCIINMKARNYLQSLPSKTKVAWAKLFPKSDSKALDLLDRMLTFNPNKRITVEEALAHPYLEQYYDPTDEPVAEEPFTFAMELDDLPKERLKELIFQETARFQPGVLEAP
T1 sequence (P28482 whole entry, looked up): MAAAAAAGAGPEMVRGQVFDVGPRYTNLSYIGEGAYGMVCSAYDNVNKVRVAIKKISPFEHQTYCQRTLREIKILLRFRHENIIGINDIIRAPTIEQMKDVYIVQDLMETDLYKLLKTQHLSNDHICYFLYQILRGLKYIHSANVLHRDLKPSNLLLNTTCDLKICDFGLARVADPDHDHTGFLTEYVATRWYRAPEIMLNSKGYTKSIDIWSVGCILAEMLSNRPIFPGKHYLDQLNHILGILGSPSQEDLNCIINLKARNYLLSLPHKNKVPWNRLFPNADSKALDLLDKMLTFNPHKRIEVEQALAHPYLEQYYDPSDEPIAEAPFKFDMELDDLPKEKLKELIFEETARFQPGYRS

Regarding `C=C1C(=O)O[C@@H]2C[C@@H]3[C@]4(CC[C@]5(C)[C@@H]([C@H](C)CC/C=C(\C)C=O)CC[C@@]35C)C[C@]4(CCC(=O)Oc3ccccc3)[C@H]12`, in the assay on Aorta [1], the inhibition at 25 µM was found to be 10%. As to `C=C1C(=O)O[C@@H]2C[C@@H]3[C@]4(CC[C@]5(C)[C@@H]([C@H](C)CC/C=C(\C)C=O)CC[C@@]35C)C[C@]4(CCC(=O)N[C@@H](Cc3ccccc3)C(=O)OC)[C@H]12`, the inhibition at 25 µM in the assay on Aorta [1] came out at 10%. Turning to `C=C1C(=O)O[C@@H]2C[C@@H]3[C@]4(CC[C@]5(C)[C@@H]([C@H](C)CC/C=C(\C)C=O)CC[C@@]35C)C[C@]4(CCC(=O)NC(C)(C)C)[C@H]12`, the inhibition at 25 µM with Aorta [1] came out at 10%. As for `C=C1C(=O)O[C@@H]2C[C@@H]3[C@]4(CC[C@]5(C)[C@@H]([C@H](C)CC/C=C(\C)C=O)CC[C@@]35C)C[C@]4(CCC(=O)NCCCC)[C@H]12`, the inhibition at 25 µM in the assay on Aorta [1] was found to be 10%. Take `C=C1C(=O)O[C@@H]2C[C@@H]3[C@]4(CC[C@]5(C)[C@@H]([C@H](C)CC/C=C(\C)C=O)CC[C@@]35C)C[C@]4(CCC(=O)N3C(=O)CCC3=O)[C@H]12`: the inhibition at 25 µM in the assay on Aorta [1] was 10%.

As for `C=C1C(=O)O[C@@H]2C[C@@H]3[C@]4(CC[C@]5(C)[C@@H]([C@H](C)CC/C=C(\C)COC(=O)c6ccccc6)CC[C@@]35C)C[C@]4(CCC(=O)OC)[C@H]12`, in the assay on Aorta [1], the inhibition at 25 µM is 10%. On to `C=C1C(=O)O[C@@H]2C[C@@H]3[C@]4(CC[C@]5(C)[C@@H]([C@H](C)CC/C=C(\C)COC(=O)c6ccncc6)CC[C@@]35C)C[C@]4(CCC(=O)OC)[C@H]12`, for which the inhibition at 25 µM with Aorta [1] is 10%. Turning to `C=C1C(=O)O[C@@H]2C[C@@H]3[C@]4(CC[C@]5(C)[C@@H]([C@H](C)CC/C=C(\C)COC(=O)c6ccc7ccccc7n6)CC[C@@]35C)C[C@]4(CCC(=O)OC)[C@H]12`, the inhibition at 25 µM in the assay on Aorta [1] stood at 10%. With `C=C1C(=O)O[C@H]2C[C@@H]3[C@@]4(CC[C@]5(C)[C@H]([C@@H](C)CC/C=C(\C)C=O)CC[C@@]35C)C[C@]4(CCC(=O)OC)[C@@H]12` [CORONALOLIDE METHYL ESTER], the inhibition at 25 µM in the assay on Aorta [1] was 10%. `C=C1C(=O)O[C@@H]2C[C@@H]3[C@]4(CC[C@]5(C)[C@@H]([C@H](C)CC/C=C(\C)C=O)CC[C@@]35C)C[C@]4(CCC(=O)O)[C@H]12` [CORONALOLIDE]: in the assay with Aorta [1], the inhibition at 25 µM is 85%. For the compound `C=C1C(=O)O[C@@H]2C[C@@H]3[C@]4(CC[C@]5(C)[C@@H]([C@H](C)CC/C=C(\C)CO)CC[C@@]35C)C[C@]4(CCC(=O)OC)[C@H]12` [SOOTEPIN A], the inhibition at 25 µM with Aorta [1] worked out at 10%.

`C=C1C(=O)O[C@@H]2C[C@@H]3[C@]4(CC[C@]5(C)[C@@H]([C@H](C)CCC=C(C)C)CC[C@@]35C)C[C@]4(CCC(=O)O)[C@H]12` [SOOTEPIN B]: the inhibition entry in the assay on HUVEC [2] and with HUVEC [8] was “Active” in each case. Further, the inhibition entry with HUVEC [3] is “inactive”. Also, the inhibition entry is “Dose-dependent effect” in [4], “tde” in assay [7], “Dose-dependent effect” in the assay with HUVEC [9] and “Dose-dependent effect” in the assay with Aorta [10]. Further, in the assay with HUVEC [5], the outcome was inactive. Further, the Activity result with HUVEC [6] was “Dose-dependent effect”. For the same compound, the negative-log IC50 (pIC50) in the assay on HUVEC [6] was 5.92; with HUVEC [9], 4.95; in the assay on Aorta [10] (168 h) it was 5.35. Besides, the inhibition at 25 µM in the assay on Aorta [1] came out at 100%.

Turning to `C=C(C)[C@@H]1CC[C@@H]2[C@]3(CC[C@]4(C)[C@@H]([C@H](C)CCC=C(C)C)CC[C@@]24C)C[C@]13CCC(=O)O` [SOOTEPIN E], the inhibition at 25 µM in the assay with Aorta [1] stood at 92%.

In the case of `C=C1C(=O)O[C@@H]2C[C@@H]3[C@]4(CC[C@]5(C)[C@@H]([C@H](C)CCC=C(C)C)CC[C@@]35C)C[C@]4(CCC(=O)OC)[C@H]12` [TUBIFEROLIDE METHYL ESTER], in the assay with Aorta [1], the inhibition at 25 µM was 40%.
